Screening data: PubChem, several laboratories
NadD inh: inhibitors of S. aureus NadD, primary screen, biochemical, colorimetric, uHTS; inhibition, % at 20 µM; hit rate 0.78% among 360,000; purified NadD enzyme, colorimetric absorbance read-out; AID 602399, 2012; in the data active means inhibition above about 26%
GalR3 antag: GalR3 antagonists in HEK293 cells, primary screen, cell-based, fluorescence readout; HEK293 GalR3-CNG cAMP membrane potential fluorescence; galR3 body fused to GalR1 C-terminus; inhibition, % at 3 µM; hit rate 0.44% among 360,000; AID 651719, 2012;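 active means inhibition above the screen-wide average plus 3 SD, cut at about 13% in these data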;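 further: forskolin and galanin both at EC90 stimulate the cells; cAMP rise reported by CNG channel membrane potential dye signal; 0% = forskolin plus galanin with DMSO and 100% = forskolin alone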
bovine MsrA act: bovine MsrA enzyme activators, primary screen, biochemical, absorbance, HTS. activation, % at 10.6 µM. Methionine sulfoxide reductase A (Bos taurus). AID 602163, 2012. hit rate 0.3% among 360,000. purified bovine MsrA, absorbance read-out; in the data active means activation above about 7.5%;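 further: 0% = vehicle and 100% = reference activator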
NR2E3 ag-1: inhibitors of NR2E3-RetCOR corepressor binding, primary screen, NR2E3 agonist project, biochemical, TR-FRET, GST-NR2E3, biotin-RetCOR; AID 2300, 2010; inhibition of corepressor binding, % at 4.78 µM; hit rate 0.12% among 320,000; 1536-well;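 active means percent inhibition above the cutoff of mean plus 3 SD of all tested compounds, set per screening campaign, cut at about 20% in these data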;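 further: 0% = DMSO wells and 100% = biotin wells as full block of FRET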
Target sequence (Q9Y5X4 whole entry, looked up): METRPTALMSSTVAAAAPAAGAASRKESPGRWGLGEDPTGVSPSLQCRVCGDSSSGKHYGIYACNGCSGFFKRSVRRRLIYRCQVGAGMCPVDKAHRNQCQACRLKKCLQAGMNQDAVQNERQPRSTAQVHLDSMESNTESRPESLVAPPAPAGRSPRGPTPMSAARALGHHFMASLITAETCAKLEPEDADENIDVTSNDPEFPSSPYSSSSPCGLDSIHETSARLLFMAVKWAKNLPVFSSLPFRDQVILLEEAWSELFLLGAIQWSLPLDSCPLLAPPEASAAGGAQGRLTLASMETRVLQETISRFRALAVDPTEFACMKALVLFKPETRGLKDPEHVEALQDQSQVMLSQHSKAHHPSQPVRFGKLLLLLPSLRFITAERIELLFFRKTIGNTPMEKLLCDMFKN
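Test system – NR2E3–RetCOR corepressor complex · Quantity – NR2E3 fusion 1.35 nM · Buffer or medium – Tris pH 7.5 · Incubation – Compound–protein incubation for 5 h at 4 °C · Technique – TR-FRET, Eu(K)-anti-GST donor, streptavidin-D2 acceptor, ex 340, em 617/671 nm · Evaluation – percent inhibition of 671/617 nm emission ratio versus biotin and DMSO controls · Plate – 1536-well format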
MsrA inhibitor: bovine MsrA enzyme inhibitors, primary screen, biochemical, absorbance, HTS | inhibition, % at 15.5 µM | Methionine sulfoxide reductase A (Bos taurus) | hit rate 0.75% among 360,000 | AID 651718, 2012 | purified bovine MsrA, absorbance read-out; in the data active means inhibition above about 4.5%;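 further: 0% = vehicle wells with enzyme and 100% = reference inhibitor wells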
NR2E3 ag-2: NR2E3 agonists in two-hybrid cells, primary screen, cell-based, luminescence, CHO-S, Gal4-NCOR/VP16-NR2E3; hit rate 0.35% among 360,000; Photoreceptor-specific nuclear receptor (Homo sapiens), Q9Y5X4; luciferase; inhibition of corepressor binding, % at 3.98 µM;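 active means inhibition above the mean of all tested compounds plus 3 SD, cut at about 70% in these data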;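 further: 0% = DMSO with NR2E3 transfected cells and 100% = cells lacking NR2E3 construct; higher means lower luciferase signal from less NR2E3 corepressor binding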
NR2E3 ag conf: NR2E3 agonist confirmation in cells, cell-based, luminescence, CHO-S two-hybrid. shares compounds with NR2E3 ag-2. CHO-S mammalian two-hybrid NR2E3-NCOR, luciferase luminescence. inhibition, % at 3.98 µM. hit rate 51% among 2,300. AID 624378, 2012;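 active means average inhibition above a cutoff equal to the mean inhibition of all tested compounds plus one SD, cut at about 70% in these data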;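 further: 0% = DMSO in NR2E3 cells and 100% = DMSO in cells lacking NR2E3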
VP16 counter: GAL4-VP16 reporter modulators, confirmation, counter-screen for NR2E3 agonist project, cell-based, luminescence, CHO-S, high throughput. hit rate 29% among 2,300. CHO-S GAL4-VP16 luciferase reporter. shares compounds with NR2E3 ag-2. inhibition, % at 3.98 µM;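 active means mean inhibition above a cutoff equal to the average over all tested compounds plus one standard deviation, cut at about 70% in these data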;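 further: luciferase from a UAS reporter driven by GAL4-VP16 transactivation; 0% = DMSO with VP16-transfected cells and 100% = DMSO with cells lacking VP16; higher means less reporter light so more repression of VP16 activity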
* hit, by the source's call; · = no result shown. Most compounds without a hit are left out; they make up all but 2.5% or so of the library.

SMILES | NadD inh | GalR3 antag | bovine MsrA act | NR2E3 ag-1 | MsrA inhibitor | NR2E3 ag-2 | NR2E3 ag conf | VP16 counter
C=CCOc1ccccc1CNc1ccc2c(c1)OCCO2 | 1 | · | -5 | -3 | · | 49 | 49 | -8
Cc1cs/c(=N/C(=S)Nc2ccccc2)n1C | 0 | 7 | -8 | 7 | 3 | -162 | · | ·
COC(=O)c1[nH]c2cc(OC)ccc2c1NC(=O)CN1CCC(C(N)=O)CC1 | -2 | -4 | -3 | 1 | 3 | -17 | · | ·
Cc1cc(C)nc(-n2nc(C)cc2Nc2ccccc2)n1 | -1 | -2 | -6 | -3 | 0 | 111* | 12 | 6
O=S(=O)(c1ccc(NC(=S)N/N=C/c2ccc(N3CCOCC3)cc2)cc1)N1CCOCC1 | 1 | -1 | 0 | 2 | 0 | -4 | · | ·
COC(=O)C1=C(C)N(Cc2ccccc2C(F)(F)F)C(=NCc2cccc(C(F)(F)F)c2)NC1c1cccc(Cl)c1 (stereo unspecified) | · | -8 | · | · | -2 | · | · | ·
Cc1ccc(NC(=O)C2(C)CCN2C(=O)Cc2ccc(-c3ccccc3)cc2)cc1 (stereo unspecified) | -7 | -7 | 0 | · | 0 | 69 | 88* | 68
COc1ccc(CNC(=O)[C@@H](C)NC(=O)C2CCN(C(=O)[C@@H](N)CCSC)CC2)cc1 | 3 | -4 | -1 | 0 | 0 | -9 | · | ·
Cn1cc(SCC(=O)Nc2nc3ccccc3s2)c2ccccc21 | -11 | -3 | -12 | -3 | 0 | 48 | 69 | -1
COc1ccc(CCNC(=O)c2[nH]c(C)c(C(C)=O)c2C)cc1 | -5 | 1 | -6 | 1 | 0 | -19 | · | ·
O=C(c1cc(S(=O)(=O)N2CCN(c3ccccc3)CC2)ccc1Cl)N1CCCC(C(F)(F)F)C1 (stereo unspecified) | 1 | -5 | -7 | 2 | 0 | 82* | 92* | 76*
Cc1ccc(C#N)c(SCc2nnc(-c3ccc(Cl)cc3)o2)n1 | -8 | 0 | -5 | -1 | 2 | 72* | 77* | 38
COc1cc(OC)cc(N(C(=O)c2ccco2)C(C(=O)NC2CCCC2)c2ccc(N(C)C)cc2)c1 (stereo unspecified) | 6 | 2 | 1 | 2 | 0 | -14 | · | ·
Cc1ccc(/C=N/N2CCN(Cc3ccc(C)cc3)CC2)cc1 | 3 | -5 | -2 | 6 | -1 | -2 | · | ·
CC(=O)NC(c1cccs1)c1cc([N+](=O)[O-])c2cccnc2c1O (stereo unspecified) | 9 | -5 | -2 | 2 | 1 | 81* | 98* | 54
Cc1cc(C(=O)N/N=C/c2ccc(-c3ccc([N+](=O)[O-])cc3C)o2)n[nH]1 | 22 | 1 | 0 | -1 | 0 | -36 | · | ·
CCc1ccccc1NC(=O)CSc1ncn[nH]1 | 8 | -2 | -4 | 5 | 0 | -1 | · | ·
C=CCN1CC2CC3(COc4cc(C)cc(C)c4)C=CC2(O3)C1=O (stereo unspecified) | -2 | -1 | 0 | 0 | 2 | -8 | · | ·
CCOC(=O)c1cc2c(=O)n3cccc(C)c3nc2n(Cc2ccco2)c1=NC(=O)c1ccc(C)cc1 | 0 | · | -1 | · | · | -28 | · | ·
CCOC(=O)CSc1nc(N)c(C#N)c(-c2cccs2)c1C#N | -2 | -4 | -4 | 3 | 1 | 21 | · | ·
CC1CCc2c(sc3ncnc(SCC(=O)Nc4ccc(C(=O)O)cc4)c23)C1 (stereo unspecified) | 11 | -6 | -1 | 1 | -1 | -17 | · | ·
